This is a sample that favours compounds with a hit; in the whole collection about 1.4% have one here.
SIAE primary – blocks human sialic acid acetylesterase; Q9HAT2; SIAE FP-Rh probe binding, fluorescence polarization; inhibition, % at 9.66 µM; hit rate 0.69% among 370,000; AID 1053197;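 active = inhibition above a cutoff: mean of compounds within the control limits plus 3 SD of those, cut at about 17% in these data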;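 also: 0% = plate median of compound wells and 100% = probe without SIAE protein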
Target sequence (Q9HAT2 whole entry, looked up): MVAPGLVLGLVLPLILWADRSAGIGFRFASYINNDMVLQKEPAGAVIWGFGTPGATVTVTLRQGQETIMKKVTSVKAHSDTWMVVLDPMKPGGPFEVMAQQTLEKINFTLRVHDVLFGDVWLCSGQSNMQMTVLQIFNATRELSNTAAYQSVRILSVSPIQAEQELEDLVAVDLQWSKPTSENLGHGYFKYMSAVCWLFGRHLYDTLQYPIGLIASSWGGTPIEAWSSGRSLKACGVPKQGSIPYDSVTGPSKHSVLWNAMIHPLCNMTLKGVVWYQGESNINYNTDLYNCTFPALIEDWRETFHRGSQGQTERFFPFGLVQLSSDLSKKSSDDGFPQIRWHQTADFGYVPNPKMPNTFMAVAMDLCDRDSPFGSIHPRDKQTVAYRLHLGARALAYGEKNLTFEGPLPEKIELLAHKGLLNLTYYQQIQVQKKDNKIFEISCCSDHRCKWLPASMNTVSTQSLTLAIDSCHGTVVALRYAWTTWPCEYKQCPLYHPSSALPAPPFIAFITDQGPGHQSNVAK
mABHD4 FP – ABHD4 (mouse) inhibition, primary FP screen; Q8VD66; purified mABHD4, FP-Rh probe fluorescence polarization; inhibition, % at 8.92 µM; hit rate 0.54% among 370,000; AID 720543;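 active = inhibition exceeding the mean over every tested compound plus 3 SD, cut at about 30% in these data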;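 also: 0% = plate median of compound wells and 100% = S159A mutant with DMSO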
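Material: mouse ABHD4 enzyme, wild type; Benchmarks: S159A mutant high control, sample median low control; Buffer or medium: HEPES pH 7.0, NaCl, Pluronic buffer; Signal: fluorescence polarization; Read-out: percent inhibition of probe binding, normalized to plate controls; Timing: pre-incubation 45 min, probe exposure 60 min, at 25 °C; Dosing: 8.92 µM, single dose.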
RBBP9 inhibitor – inhibitors of human serine hydrolase RBBP9; O75884; recombinant RBBP9, FP-Rh probe fluorescence polarization; inhibition, % at 7.94 µM; hit rate 0.2% among 220,000; AID 1515;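 active = inhibition above the campaign mean of all tested compounds plus 3 SD, cut at about 14% in these data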;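 also: plate controls were DMSO wells with RBBP9 for no effect and wells lacking RBBP9 protein for full effect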
Target sequence (O75884 whole entry, looked up): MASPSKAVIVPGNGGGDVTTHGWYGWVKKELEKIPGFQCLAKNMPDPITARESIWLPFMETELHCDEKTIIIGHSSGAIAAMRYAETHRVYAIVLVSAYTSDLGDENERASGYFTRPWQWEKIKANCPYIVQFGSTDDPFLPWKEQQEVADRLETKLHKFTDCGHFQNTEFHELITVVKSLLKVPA
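System: RBBP9 protein / Buffer or medium: Tris/NaCl buffer pH 8.0 with 0.1% Pluronic / Probe or stimulus: Serine-hydrolase probe FP-Rh, 375 nM pre-mixing / Dosing: 7.94 µM single dose, 0.794% DMSO / Times: enzyme-compound preincubation 30 min, then probe labeling 45 min, 25 °C / Technique: fluorescence polarization (mP), excitation 525 nm, emission 598 nm / Replication: singlicate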
HTRA1 inhibitor – HTRA1 (human) protease inhibition. Q92743. recombinant HTRA1, FP-rhodamine activity-based probe, fluorescence polarization. inhibition, % at 5.96 µM. hit rate 0.5% among 340,000; in the data active = inhibition above about 36%;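 also: 0% = enzyme with DMSO and 100% = wells lacking enzyme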
SIAE confirm – confirmation of human SIAE inhibitors; shares compounds with SIAE primary; SIAE FP-Rh activity-based probe, fluorescence polarization; inhibition, % at 9.66 µM; hit rate 13% among 2,300;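 active = mean inhibition of the replicates above the hit cutoff set in the primary screen, cut at about 17% in these data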;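 also: 0% = SIAE with DMSO and probe and 100% = probe without SIAE; inhibitors lower polarization as more probe stays unbound to SIAE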
Starred values were filed as active, the others as inactive; . = no result shown.

SMILES | SIAE primary | mABHD4 FP | RBBP9 inhibitor | HTRA1 inhibitor | SIAE confirm
CC(OC(=O)c1ccc(Cl)nc1)C(=O)NC1CCCC1 (configuration not stated) | 19* | 0 | . | -1 | -2
O=C(CSc1nnnn1-c1ccccc1)N1CCc2ccccc21 | -1 | 6 | 1 | -1 | .
Nn1c(SCC(=O)Nc2ccc(S(=O)(=O)N3CCCC3)cc2)nnc1C(F)(F)F | 17* | -3 | -6 | -2 | -6
O=[N+]([O-])c1ccc(/C=N/NS(=O)(=O)c2ccc(Cl)cc2)o1 | 1 | 5 | -6 | 3 | .
C[C@@H]1CN(c2ccc(N3CCNC[C@@H]3C)cc2C#N)CCN1Cc1ccccc1 | 20* | 10 | . | . | 3
CCC1(c2ccccc2)NC(=O)N(CC(=O)Nc2cccc(S(=O)(=O)N3CCCCC3)c2)C1=O (configuration not stated) | -4 | 4 | . | -27 | .
Cc1ccccc1NC(=O)COC(=O)C1(C)CC1(Cl)Cl (configuration not stated) | 19* | -2 | -6 | -5 | 12
C[C@H](CO)N1C[C@H](C)[C@@H](CN(C)Cc2cccc3c2OCCCO3)OCc2cnnn2CCCC1=O | 2 | 5 | . | 5 | .
Cc1cc(C)cc(N/C(N)=N/c2nc(C)cc(C)n2)c1 | 23* | 5 | 1 | 1 | 2
COc1cc(/C=N/NC(=O)CCn2c3ccccc3c3ccccc32)ccc1O | 18* | -6 | -12 | -11 | 12
N#CCCN(C(=O)COC(=O)CNS(=O)(=O)c1ccc2ccccc2c1)c1ccccc1 | 23* | 2 | . | 0 | 4
CCOc1ccc(-n2cc(C(=O)NCCOC)c3cc(OC)c(OC)cc3c2=O)cc1 | 22* | 3 | . | 5 | -5
Nc1ccn([C@@H]2O[C@H](C(=O)NCc3ccc4c(c3)OCO4)[C@@H](O)[C@H]2O)c(=O)n1 | 52* | -3 | . | . | 49*
Cc1noc(C)c1COc1ccccc1C(=O)NCc1ccco1 | -14 | -11 | . | 3 | .
O=C(CCl)Nc1nc(-c2ccco2)c(-c2ccco2)s1 | 2 | 10 | -4 | 0 | .
CCCC(=O)OCCNc1cc(SCc2ccco2)c2nonc2c1[N+](=O)[O-] | 12 | 20 | -6 | 32 | .
COc1cc(OC)cc(C(=O)Oc2ccc(/C=N/Nc3nc4ccccc4s3)cc2OC)c1 | 19* | 7 | -7 | -12 | 17*
CN(C)/C=C1\C=C2C(=O)c3ccccc3N2C1=O | 21* | 8 | 11 | 30 | 38*
COCCN1C[C@@H](CO)O[C@@H](n2cnc3c(NCc4ccco4)ncnc32)C1 | 5 | 5 | . | . | .
Cc1ccc(NC(=O)c2ccc(COc3ccccc3)o2)nc1 | -4 | 5 | . | -5 | .
CCOC(=O)/C=C(\C)Sc1cc(O)c2ccccc2c1O | 18* | 34* | 9 | 20 | -1
CN(C)S(=O)(=O)N1C(=O)c2ccccc2C1=O | -4 | -5 | -10 | 4 | .
CC(C)c1ccc(NC(=O)CCN2C(=O)[C@@H]3Cc4ccccc4CN3C2=O)cc1 | -6 | -3 | . | 1 | .
COc1cc(Cn2nnc3ccccc32)cc(Br)c1O | 23* | 10 | . | 4 | 2
Cc1ccccc1CNC1CCCCC1 | 2 | -1 | -6 | 1 | .
SMILES | SIAE primary | mABHD4 FP | RBBP9 inhibitor | HTRA1 inhibitor | SIAE confirm
CN(C)/C=N/C(=S)Nc1cc(Cl)cc(Cl)c1 | 17* | 0 | -4 | -10 | 1
Cc1ccc(N(CC(=O)NC2CCCC2)C(=O)CCC(=O)Nc2nccs2)cc1C | 18* | 2 | . | 5 | 1
CCN(CC)S(=O)(=O)c1cccc(C(=O)OC2CC(C)OC2=O)c1 (configuration not stated) | 17* | -3 | . | 1 | -2
CCOC(=O)C1CCCN(C(=O)c2ccc(OC)c([N+](=O)[O-])c2)C1 (configuration not stated) | 30* | 5 | 0 | 4 | -3
C=CCN1C(=O)CSC1=Nc1ccc(O)cc1 | 13 | 3 | -9 | -1 | .
C=CCN1C(=O)/C(=C2/Sc3ccccc3N2CC)SC1=S | -2 | 2 | . | -6 | .
COCc1cc(CN2CCCC2)c(O)c2ncccc12 | 4 | 10 | 4 | 18 | .
Cc1cc(C)nc(SCCS(=O)(=O)Cc2ccc(Cl)cc2)n1 | 20* | 1 | 0 | -5 | -3
CCOc1ccc(C=NNc2ccc(S(=O)(=O)Nc3ccccc3C(=O)O)cc2[N+](=O)[O-])cc1OC | . | . | . | 15 | .
O=C(NNc1nc2ccccc2s1)Nc1ccc(Cl)c(Cl)c1 | 5 | 12 | 2 | -11 | .
Cn1c(=O)c2ccccc2n(CC(=O)N2CCCc3ccccc32)c1=O | 11 | 3 | . | 4 | .
CCN(CC)c1ccc(/C=N/NC(=O)c2cccc(S(=O)(=O)N3CCOCC3)c2)c(O)c1 | 20* | 15 | -13 | 21 | 11
Cc1ccc([N+](=O)[O-])cc1NC(=O)C1CCN(S(C)(=O)=O)CC1 | 20* | 5 | -5 | 0 | 3
Cc1[nH]n(-c2ccc(Br)cc2)c(=O)c1/C=N/NC(=O)c1ccccc1 | 17* | 8 | . | 14 | 2
CSc1cccc(NC(=S)NN/C(=N/S(=O)(=O)c2ccccc2)N2CCCC2)c1 | 4 | 4 | . | . | .
CCS(=O)(=O)Nc1ccc2c(c1)C(=O)N(C)[C@@H]1CC[C@H](CC(=O)N[C@@H]3CCN(Cc4ccccc4)C3)O[C@H]1CO2 | -1 | 2 | . | . | .
COC(=O)C1=C(O)/C(=C\c2ccc(CNS(=O)(=O)c3ccc(Cl)cc3)o2)N=C1C | 22* | 29 | 3 | 34 | -5
CCOCCCNCC(=O)N1CCN(S(=O)(=O)c2ccc(C)cc2)CC1 | 17* | -2 | -11 | 6 | -1
COc1cc(/C=C/C(=O)OCC(=O)N2CCc3ccccc3C2)ccc1O | 21* | 3 | -6 | 1 | 1
O=S(=O)(Nc1ccccc1)C1CCCCC1 | -3 | -4 | . | 10 | .
CC1(C(=O)NCc2ccccc2)CSCC(=O)N1Cc1cccc(C(F)(F)F)c1 (configuration not stated) | 5 | 6 | . | . | .
CCOc1ccc(-c2cc(C(C)=O)c3n(c2=O)CCC3)cc1 | 6 | 4 | . | . | .
O=C(NCc1ccccc1)[C@H]1CCCN1C(=O)[C@H]1CCCN1C(=O)c1ccc(F)c(F)c1 | 18* | -1 | . | . | -1
Cc1ccc(S(=O)(=O)NC[C@@H]2C[C@H](c3ccccc3)ON2S(=O)(=O)c2ccc(C)cc2)cc1 | -8 | -12 | . | . | .
Cc1ccc(NS(=O)(=O)c2ccc3c(c2)C(=O)c2ccccc2C3=O)c(C)c1 | 18* | 11 | 0 | -2 | 4
O=C(NCCO)c1ccc(-c2cnc3cccnn23)cc1 | -1 | -1 | . | . | .
O=C(Nc1ccccc1)c1ccccc1NC(=O)c1ccccc1[N+](=O)[O-] | -5 | 2 | . | -15 | .
CCN(C(=S)Nc1cccc(C)c1)c1ccccc1 | 24* | 2 | 1 | -1 | 0
S=C(NCc1ccc2[nH]c3c(c2c1)CCCC3)Nc1ccccc1 | 23* | 14 | -7 | 17 | 9
CNC(=S)N(Cc1cccs1)Cc1cc2cc(OC)ccc2[nH]c1=O | 42* | 13 | -2 | 0 | 73*
